Active and inactive are the calls of the source. The rule behind the calls is not given here.
What was measured:
[1] = system: Human immunodeficiency virus 1; experiment: Antiviral activity against HIV1 3B infected in human MT4 cells at 50 to 100 times antiviral EC50 added 1 to 25 hrs post infection assessed as time required for loss of inhibition of viral replication measured at 30 hrs post infection by p24 ELISA method; assay type: functional
[2] = system: Human immunodeficiency virus 1; experiment: Selectivity ratio of EC50 for raltegravir resistant HIV1 harboring integrase Q148H mutant infected in human MT4 cells to EC50 for wild type HIV1 infected in human MT4 cells; assay type: functional
How it was run: (§1)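 MT-4 cells were infected with 100–300 CCID₅₀ of virus stock (titrated in MT-4 cells) in the presence of 5-fold serial drug dilutions. EC₅₀ is the concentration giving 50% protection against virus-induced cytopathic effect, read by MTT reduction (MT-4/MTT assay). The value is the fold-change in EC₅₀ for each mutant strain relative to the wild-type HIV-1 strain.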

[3] = system: Human immunodeficiency virus 1; experiment: Selectivity ratio of EC50 for raltegravir resistant HIV1 harboring integrase N155H mutant infected in human MT4 cells to EC50 for wild type HIV1 infected in human MT4 cells; assay type: functional; how it was run: as §1
[4] = system: Human immunodeficiency virus 1; experiment: Selectivity ratio of EC50 for raltegravir resistant HIV1 harboring integrase G140S/Q148H double mutant infected in human MT4 cells to EC50 for wild type HIV1 infected in human MT4 cells; assay type: functional; how it was run: as §1
[5] = target: T1, CYP1A2 (Homo sapiens, UniProt P05177); experiment: Inhibition of human recombinant CYP1A2 using CEC as substrate at 10 uM incubated for 30 mins by fluorimetry relative to control; assay type: ADME; conditions: recombinant CYP1A2, probe CEC
T1 sequence (P05177 whole entry): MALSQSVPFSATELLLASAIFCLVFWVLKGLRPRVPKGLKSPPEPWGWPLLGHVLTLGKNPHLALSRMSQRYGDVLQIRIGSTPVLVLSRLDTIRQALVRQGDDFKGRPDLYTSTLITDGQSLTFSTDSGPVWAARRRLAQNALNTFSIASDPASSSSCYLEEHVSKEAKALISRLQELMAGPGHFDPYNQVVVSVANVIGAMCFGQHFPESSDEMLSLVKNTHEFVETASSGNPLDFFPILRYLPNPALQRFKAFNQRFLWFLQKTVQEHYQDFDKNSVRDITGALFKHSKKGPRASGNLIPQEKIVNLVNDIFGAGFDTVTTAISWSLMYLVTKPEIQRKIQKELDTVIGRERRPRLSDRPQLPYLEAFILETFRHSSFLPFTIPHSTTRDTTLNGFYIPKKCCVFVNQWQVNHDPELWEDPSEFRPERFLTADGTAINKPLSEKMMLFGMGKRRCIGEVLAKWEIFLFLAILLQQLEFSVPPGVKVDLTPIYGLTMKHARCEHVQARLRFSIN
How it was run: (§2)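 Recombinant CYP isoforms, each with its fluorogenic substrate: CYP1A2 and CYP2C19 with CEC, CYP2C9 and CYP2D6 with MFC, CYP3A4 with BFC. Read as percentage inhibition of control, standard contract assays.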

[6] = target: CYP2C9 (Homo sapiens, UniProt P11712); experiment: Inhibition of human recombinant CYP2C9 using MFC as substrate at 10 uM incubated for 40 mins by fluorimetry relative to control; assay type: ADME; conditions: recombinant CYP2C9, probe MFC; how it was run: as §2
[7] = target: CYP2C19 (Homo sapiens, UniProt P33261); experiment: Inhibition of human recombinant CYP2C19 using CEC as substrate at 10 uM incubated for 50 mins by fluorimetry relative to control; assay type: ADME; conditions: recombinant CYP2C19, probe CEC; how it was run: as §2
[8] = target: CYP3A4 (Homo sapiens, UniProt P08684); experiment: Inhibition of human recombinant CYP3A4 using BFC as substrate at 10 uM incubated for 30 mins by fluorimetry relative to control; assay type: ADME; conditions: recombinant CYP3A4, probe BFC; how it was run: as §2
[9] = target: CYP2D6 (Homo sapiens, UniProt P10635); experiment: Inhibition of human recombinant CYP2D6 using MFC as substrate at 10 uM incubated for 40 mins by fluorimetry relative to control; assay type: ADME; conditions: recombinant CYP2D6, probe MFC; how it was run: as §2
[10] = system: MDCK-II; experiment: Inhibition of human P-gp expressed in MDCK2-MDR1 cells assessed as reduction in calcien-AM efflux at 1 uM incubated for 20 mins by fluorimetry relative to control; assay type: cell-based
How it was run: (§3)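 P-gp efflux inhibition in MDR1-MDCKII cells with calcein AM substrate, tested up to 100.0 µM. Read as percentage inhibition of control.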

[11] = system: MDCK-II; experiment: Inhibition of human P-gp expressed in MDCK2-MDR1 cells assessed as reduction in calcien-AM efflux at 30 uM incubated for 20 mins by fluorimetry relative to control; assay type: cell-based; how it was run: as §3
[12] = system: MDCK-II; experiment: Inhibition of human P-gp expressed in MDCK2-MDR1 cells assessed as reduction in calcien-AM efflux at 100 uM incubated for 20 mins by fluorimetry relative to control; assay type: cell-based; how it was run: as §3
[13] = Cytotoxicity against human HepG2 cells assessed as reduction in cell number at 1 uM after 72 hrs by fluorescent image analysis relative to untreated control; assay type: cell-based; conditions: read-out: INH
How it was run: (§4)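 Contract in vitro cytotoxicity panel covering cell number, intracellular free calcium, nuclear size, membrane permeability and mitochondrial membrane potential. Compounds tested at 1.0, 30.0 and 100.0 µM; values are percentage change versus untreated control, and IC50 where derived.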

[14] = Cytotoxicity against human HepG2 cells assessed as reduction in cell number at 30 uM after 72 hrs by fluorescent image analysis relative to untreated control; assay type: cell-based; conditions: read-out: INH; how it was run: as §4
[15] = Cytotoxicity against human HepG2 cells assessed as reduction in cell number at 100 uM after 72 hrs by fluorescent image analysis relative to untreated control; assay type: cell-based; conditions: read-out: INH; how it was run: as §4
[16] = system: HepG2; experiment: Cytotoxicity against human HepG2 cells assessed as increase in intracellular free calcium level at 1 uM after 72 hrs by fluorescent image analysis relative to untreated control; assay type: cell-based; conditions: hepg2, 72 h; how it was run: as §4
[17] = system: HepG2; experiment: Cytotoxicity against human HepG2 cells assessed as increase in intracellular free calcium level at 30 uM after 72 hrs by fluorescent image analysis relative to untreated control; assay type: cell-based; conditions: hepg2, 72 h; how it was run: as §4
[18] = system: HepG2; experiment: Cytotoxicity against human HepG2 cells assessed as increase in intracellular free calcium level at 100 uM after 72 hrs by fluorescent image analysis relative to untreated control; assay type: cell-based; conditions: hepg2, 72 h; how it was run: as §4
[19] = Cytotoxicity against human HepG2 cells assessed as reduction in nuclear size at 1 uM after 72 hrs by fluorescent image analysis relative to untreated control; assay type: cell-based; conditions: read-out: INH; how it was run: as §4
[20] = Cytotoxicity against human HepG2 cells assessed as reduction in nuclear size at 30 uM after 72 hrs by fluorescent image analysis relative to untreated control; assay type: cell-based; conditions: read-out: INH; how it was run: as §4
[21] = Cytotoxicity against human HepG2 cells assessed as reduction in nuclear size at 100 uM after 72 hrs by fluorescent image analysis relative to untreated control; assay type: cell-based; conditions: read-out: INH; how it was run: as §4
[22] = system: HepG2; experiment: Cytotoxicity against human HepG2 cells assessed as increase in membrane permeability at 1 uM after 72 hrs by fluorescent image analysis relative to untreated control; assay type: cell-based; conditions: hepg2, 72 h
[23] = system: HepG2; experiment: Cytotoxicity against human HepG2 cells assessed as increase in membrane permeability at 30 uM after 72 hrs by fluorescent image analysis relative to untreated control; assay type: cell-based; conditions: hepg2, 72 h
[24] = system: HepG2; experiment: Cytotoxicity against human HepG2 cells assessed as increase in membrane permeability at 100 uM after 72 hrs by fluorescent image analysis relative to untreated control; assay type: cell-based; conditions: hepg2, 72 h
[25] = Cytotoxicity against human HepG2 cells assessed as reduction in mitochondrial membrane potential at 1 uM after 72 hrs by fluorescent image analysis relative to untreated control; assay type: cell-based; conditions: read-out: INH; how it was run: as §4
[26] = Cytotoxicity against human HepG2 cells assessed as reduction in mitochondrial membrane potential at 30 uM after 72 hrs by fluorescent image analysis relative to untreated control; assay type: cell-based; conditions: read-out: INH; how it was run: as §4
[27] = Cytotoxicity against human HepG2 cells assessed as reduction in mitochondrial membrane potential at 100 uM after 72 hrs by fluorescent image analysis relative to untreated control; assay type: cell-based; conditions: read-out: INH; how it was run: as §4
[28] = target: T2, hERG (KCNH2) (Homo sapiens, UniProt Q12809); experiment: in vitro; conditions: CHO-K1 cells expressing human ERG
[29] = target: T2, hERG (KCNH2); experiment: in vitro; conditions: CHO-K1 cells expressing human ERG; remark: listed apart in the source
[30] = target: T2, hERG (KCNH2); experiment: in vitro; conditions: CHO-K1 cells expressing human ERG; remark: listed apart in the source

T2 sequence (Q12809 whole entry): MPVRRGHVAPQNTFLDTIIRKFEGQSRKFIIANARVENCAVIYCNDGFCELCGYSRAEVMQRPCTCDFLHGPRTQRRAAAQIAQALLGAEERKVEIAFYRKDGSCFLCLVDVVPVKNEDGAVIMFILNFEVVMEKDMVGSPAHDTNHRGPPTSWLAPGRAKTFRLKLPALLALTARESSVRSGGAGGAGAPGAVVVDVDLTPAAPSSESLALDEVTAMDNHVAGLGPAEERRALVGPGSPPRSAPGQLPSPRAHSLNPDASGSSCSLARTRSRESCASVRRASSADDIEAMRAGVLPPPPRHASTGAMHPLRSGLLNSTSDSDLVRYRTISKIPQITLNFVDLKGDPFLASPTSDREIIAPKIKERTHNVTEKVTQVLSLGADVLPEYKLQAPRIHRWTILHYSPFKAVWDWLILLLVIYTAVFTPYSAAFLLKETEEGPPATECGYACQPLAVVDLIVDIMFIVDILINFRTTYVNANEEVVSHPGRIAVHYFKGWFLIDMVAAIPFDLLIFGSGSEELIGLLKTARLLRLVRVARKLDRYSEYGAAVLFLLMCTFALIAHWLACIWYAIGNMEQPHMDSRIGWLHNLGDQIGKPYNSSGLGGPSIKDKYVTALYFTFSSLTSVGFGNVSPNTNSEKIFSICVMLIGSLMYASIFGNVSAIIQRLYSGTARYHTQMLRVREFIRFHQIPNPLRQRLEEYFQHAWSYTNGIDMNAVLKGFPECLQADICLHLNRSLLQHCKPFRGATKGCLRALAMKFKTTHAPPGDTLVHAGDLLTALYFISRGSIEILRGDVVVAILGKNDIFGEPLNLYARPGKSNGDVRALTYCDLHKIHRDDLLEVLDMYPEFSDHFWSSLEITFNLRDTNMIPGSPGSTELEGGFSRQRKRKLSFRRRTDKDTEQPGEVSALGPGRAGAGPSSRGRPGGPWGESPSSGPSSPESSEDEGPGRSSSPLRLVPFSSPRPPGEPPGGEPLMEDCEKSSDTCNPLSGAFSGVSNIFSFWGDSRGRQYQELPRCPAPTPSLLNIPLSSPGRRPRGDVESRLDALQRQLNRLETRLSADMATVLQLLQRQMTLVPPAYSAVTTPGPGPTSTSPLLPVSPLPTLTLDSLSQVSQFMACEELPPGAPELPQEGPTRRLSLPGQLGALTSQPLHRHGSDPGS
CYP2D6, sequence (P10635 whole entry): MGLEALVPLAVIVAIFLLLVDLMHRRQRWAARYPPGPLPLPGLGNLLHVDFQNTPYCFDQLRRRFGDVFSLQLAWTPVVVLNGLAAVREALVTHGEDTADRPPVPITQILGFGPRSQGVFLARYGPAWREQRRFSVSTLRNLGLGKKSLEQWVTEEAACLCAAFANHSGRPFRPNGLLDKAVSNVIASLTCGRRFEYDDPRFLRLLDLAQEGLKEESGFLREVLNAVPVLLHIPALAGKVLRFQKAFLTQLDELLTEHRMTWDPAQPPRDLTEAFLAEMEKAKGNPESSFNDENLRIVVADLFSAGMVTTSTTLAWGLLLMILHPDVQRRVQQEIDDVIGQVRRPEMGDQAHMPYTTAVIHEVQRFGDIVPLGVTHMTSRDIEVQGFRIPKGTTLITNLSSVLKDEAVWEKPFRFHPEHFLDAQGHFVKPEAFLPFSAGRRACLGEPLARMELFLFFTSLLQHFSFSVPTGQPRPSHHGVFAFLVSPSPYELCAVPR
CYP2C9, sequence (P11712 whole entry): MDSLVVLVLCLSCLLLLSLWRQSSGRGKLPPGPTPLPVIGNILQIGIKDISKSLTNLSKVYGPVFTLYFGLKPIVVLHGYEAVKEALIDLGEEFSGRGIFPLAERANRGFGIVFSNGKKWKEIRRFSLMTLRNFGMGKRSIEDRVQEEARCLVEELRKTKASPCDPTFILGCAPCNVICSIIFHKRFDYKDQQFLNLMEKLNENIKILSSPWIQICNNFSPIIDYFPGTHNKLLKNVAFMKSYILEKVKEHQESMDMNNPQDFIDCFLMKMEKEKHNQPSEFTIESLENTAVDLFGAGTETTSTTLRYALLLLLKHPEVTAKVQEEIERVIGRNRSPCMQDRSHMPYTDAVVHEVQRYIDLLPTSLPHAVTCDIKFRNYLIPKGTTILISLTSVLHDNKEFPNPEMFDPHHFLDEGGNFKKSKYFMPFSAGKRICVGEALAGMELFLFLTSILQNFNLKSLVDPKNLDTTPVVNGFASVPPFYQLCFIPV
CYP2C19, sequence (P33261 whole entry): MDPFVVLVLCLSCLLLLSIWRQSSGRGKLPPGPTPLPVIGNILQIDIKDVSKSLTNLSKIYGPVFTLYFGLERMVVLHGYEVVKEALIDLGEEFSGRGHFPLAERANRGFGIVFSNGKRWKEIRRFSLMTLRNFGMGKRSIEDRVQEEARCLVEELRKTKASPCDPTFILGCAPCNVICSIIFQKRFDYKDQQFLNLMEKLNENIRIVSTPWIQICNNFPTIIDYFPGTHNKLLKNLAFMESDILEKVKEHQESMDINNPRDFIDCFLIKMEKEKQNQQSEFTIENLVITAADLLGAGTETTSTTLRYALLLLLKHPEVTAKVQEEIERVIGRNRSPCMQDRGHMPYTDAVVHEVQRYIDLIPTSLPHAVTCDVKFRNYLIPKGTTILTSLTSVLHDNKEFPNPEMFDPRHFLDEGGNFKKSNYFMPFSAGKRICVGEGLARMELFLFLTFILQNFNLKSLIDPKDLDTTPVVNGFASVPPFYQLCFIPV
CYP3A4, sequence (P08684 whole entry): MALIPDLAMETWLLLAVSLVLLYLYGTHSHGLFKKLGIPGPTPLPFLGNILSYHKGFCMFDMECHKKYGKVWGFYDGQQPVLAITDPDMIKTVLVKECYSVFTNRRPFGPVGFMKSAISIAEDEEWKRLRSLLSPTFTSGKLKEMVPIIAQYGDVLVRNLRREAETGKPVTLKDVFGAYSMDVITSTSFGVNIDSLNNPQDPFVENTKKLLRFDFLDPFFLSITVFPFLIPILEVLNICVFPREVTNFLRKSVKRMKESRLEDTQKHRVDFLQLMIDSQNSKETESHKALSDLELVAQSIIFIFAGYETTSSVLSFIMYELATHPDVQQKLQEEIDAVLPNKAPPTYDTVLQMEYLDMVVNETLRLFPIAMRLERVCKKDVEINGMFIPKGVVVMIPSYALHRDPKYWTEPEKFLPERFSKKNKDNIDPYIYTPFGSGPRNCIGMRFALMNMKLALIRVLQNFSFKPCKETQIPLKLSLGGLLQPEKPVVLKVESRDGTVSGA

With `O=C(NCc1ccc(F)cc1)C1C(=O)N(O)C(=O)c2ccccc21` (stereo not given) the Activity [1] was “Active”, the “Ratio EC50” value [2] was 1 and the “Ratio EC50” value [3] was 1. The “Ratio EC50” value [4] was 1, the inhibition at 0.5 h, 10 µM [5] was 5.2% and the inhibition at 40 min, 10 µM [6] was 6.4%. The inhibition at 50 min, 10 µM [7] was 18%, the inhibition at 0.5 h, 10 µM [8] was 35.9% and the inhibition at 40 min, 10 µM [9] was 6.6%. The inhibition [10] was -5.4%, the inhibition [11] was -4% and the inhibition [12] was -3.7%. The cytotoxicity at 72 h, 1 µM [13] was -22.8%, the cytotoxicity at 72 h, 30 µM [14] was 25.7% and the cytotoxicity at 72 h, 100 µM [15] was 16%. The Activity [16] was -1.7%, the Activity [17] was 9.6% and the Activity [18] was 29.9%. It also gave a cytotoxicity at 72 h, 1 µM [19] of -1%, a cytotoxicity at 72 h, 30 µM [20] of 13.1% and a cytotoxicity at 72 h, 100 µM [21] of 18.7%. For the same compound, the Activity [22] was -0.5%, the Activity [23] was 20.3% and the Activity [24] was 41.2%. For the same compound, the cytotoxicity at 72 h, 1 µM [25] was 11.8%, the cytotoxicity at 72 h, 30 µM [26] was -21.2% and the cytotoxicity at 72 h, 100 µM [27] was 6.3%. The inhibition at 5 min, 0.1 µM [28] was 3.4%, the inhibition at 5 min, 1 µM [29] was 10.6% and the inhibition at 5 min, 10 µM [30] was 13.3%.

Source: ChEMBL document CHEMBL3804820, “2-hydroxyisoquinoline-1,3(2H,4H)-diones (HIDs) as human immunodeficiency virus type 1 integrase inhibitors: Influence of the alkylcarboxamide substitution of position 4” (Eur J Med Chem, 2016)
